Screening data (PubChem BioAssay)
Only some compounds are listed: those with a hit (about 1.8% of all), similar ones and a draw of the others.
NPY-Y1 PAM-ag: human NPY-Y1 potentiation or agonism, primary screen. P25929. NPY-Y1 expressing cells, potentiator/agonist activation. activation, % at 3.6 µM. 220,000 tested, 0.37% active. AID 1304; in the data active = activation above about 33%, passing the limit was not always enough;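 note: cells stimulated with NPY at EC10 then isoproterenol at EC100; 0% = low agonist plus stimulus and 100% = saturating agonist plus stimulus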
Target sequence (P25929 whole entry, looked up): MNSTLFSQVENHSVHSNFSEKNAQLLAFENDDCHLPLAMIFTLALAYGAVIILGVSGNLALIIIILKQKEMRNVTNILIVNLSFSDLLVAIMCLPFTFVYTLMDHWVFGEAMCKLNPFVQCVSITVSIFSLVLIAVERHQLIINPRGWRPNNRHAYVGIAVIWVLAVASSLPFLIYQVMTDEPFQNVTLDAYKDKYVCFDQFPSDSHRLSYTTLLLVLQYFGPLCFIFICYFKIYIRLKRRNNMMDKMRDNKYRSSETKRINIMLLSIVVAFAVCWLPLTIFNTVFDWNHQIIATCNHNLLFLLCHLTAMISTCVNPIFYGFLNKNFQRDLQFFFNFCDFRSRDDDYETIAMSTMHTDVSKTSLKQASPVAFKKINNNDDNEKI
NPY-Y2 PAM-ag: potentiators or agonists of human neuropeptide Y receptor Y2 | cells expressing NPY-Y2, potentiator/agonist read-out | 220,000 tested, 0.45% active | activation, % at 3.6 µM; in the data active = activation above about 27%;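 note: cells stimulated with NPY near EC25 plus isoproterenol at EC100; 0% = vehicle plus submaximal agonist and 100% = vehicle plus saturating agonist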
Target sequence (P49146 whole entry, looked up): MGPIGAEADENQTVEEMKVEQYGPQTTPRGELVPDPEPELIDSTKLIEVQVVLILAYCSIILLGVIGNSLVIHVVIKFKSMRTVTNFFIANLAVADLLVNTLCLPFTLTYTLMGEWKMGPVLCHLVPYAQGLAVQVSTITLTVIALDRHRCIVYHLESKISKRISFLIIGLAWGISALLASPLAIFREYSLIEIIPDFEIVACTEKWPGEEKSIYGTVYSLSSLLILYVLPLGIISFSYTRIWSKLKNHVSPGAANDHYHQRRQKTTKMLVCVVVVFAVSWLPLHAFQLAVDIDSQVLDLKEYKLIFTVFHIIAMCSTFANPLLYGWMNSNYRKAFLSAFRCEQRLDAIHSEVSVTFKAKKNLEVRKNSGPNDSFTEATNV
NPY-Y1 antag: antagonists of human neuropeptide Y receptor Y1. HEK293-CNG Y1 cells, membrane potential fluorescence; NPY at EC95, then isoproterenol. inhibition, % at 3.6 µM. 200,000 tested, 1% active. P25929;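 active = inhibition above the campaign mean inhibition of all tested compounds plus 3 SD, cut at about 20% in these data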;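 note: 0% = DMSO wells given NPY plus isoproterenol and 100% = isoproterenol alone without NPY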
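Test system: HEK293 cells co-expressing NPY Y1 receptor and cyclic-nucleotide gated channel; Also added: NPY (25 nM), isoproterenol (1 µM), Ro 20-1724 (25 µM); Compound dosing: one concentration, 3.6 µM, in 0.4% DMSO; Timing: dye 3 h, compound 60 min room temperature, stimulation 45 min; Technique: Membrane-potential fluorescent dye readout.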
NPY-Y2 antag: NPY-Y2 (human) receptor antagonism. P49146. NPY-Y2 expressing cells, antagonist mode. inhibition, % at 2.7 µM. 140,000 tested, 0.99% active. AID 793;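 note: 0% = vehicle with agonist challenge and 100% = reference antagonist with challenge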
NPY1 antag conf: confirmation of human neuropeptide Y receptor Y1 antagonists; HEK293-CNG NPY-Y1, membrane potential fluorescence, cAMP; NPY challenge against isoproterenol-raised cAMP; AID 1254; 1,200 tested, 21% active; inhibition, % at 3.6 µM; shares compounds with NPY-Y1 antag; in the data active = inhibition above about 20%;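 note: 0% = vehicle with agonist plus stimulus and 100% = stimulus alone without agonist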
NPY2 antag ctr: human NPY-Y2 antagonism in NPY-Y1 counter-screen | shares compounds with NPY-Y1 antag | HEK293 NPY-Y2 CNG membrane potential fluorescence; cells given NPY, then isoproterenol | inhibition, % at 3.6 µM | 1,200 tested, 28% active | AID 1255;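 note: 0% = DMSO with agonist challenge and 100% = reference antagonist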
* marks the source's active call; other numbers are inactive results. Cut-off read from the data, not from the text of the source, unless noted: active = inhibition above about 17%; inactive = the rest.

Results for Cc1cccc(C)c1NC(=O)CN(C)C(C)C(=O)Nc1ccccc1-c1ccccc1 (stereo unspecified) ?
NPY-Y1 PAM-ag: -20.3; NPY-Y2 PAM-ag: -4.1; NPY-Y1 antag: 7.7

Results for CC1=C(C#N)c2nc(N)c(C#N)c(C)c2/C1=C\c1ccc(C)cc1 ?
NPY-Y1 PAM-ag: 13.1; NPY-Y2 PAM-ag: -8.8; NPY-Y1 antag: 4.6; NPY-Y2 antag: -1.6

How did O=C(O)C1CCC(Cn2c(SCc3cc(=O)n4cc(Br)ccc4n3)nc3ccsc3c2=O)CC1 (stereo unspecified) do in these assays?
NPY-Y1 PAM-ag: -26.0; NPY-Y2 PAM-ag: -37.3; NPY-Y1 antag: 26.0*; NPY1 antag conf: 80.5*; NPY2 antag ctr: 87.2*

How did C=CC#CC[N+]1(CC#Cc2ccccc2)CCOCC1 do in these assays?
NPY-Y1 PAM-ag: 25.3; NPY-Y2 PAM-ag: 1.2; NPY-Y1 antag: 3.8; NPY-Y2 antag: 1.9

What do the screens show for `Cc1ccccc1NC(=O)C(C)c1cccc(C(=O)c2ccccc2)c1` (stereo unspecified)?
NPY-Y1 PAM-ag: -29.1; NPY-Y2 PAM-ag: -20.4; NPY-Y1 antag: 11.8; NPY-Y2 antag: 10.3

What do the screens show for `CC(C)CCn1c(=O)c2ccccc2n2c(CN3CCOCC3)nnc12`?
NPY-Y1 PAM-ag: 8.3; NPY-Y2 PAM-ag: -4.6; NPY-Y1 antag: 9.3

Results for O=C(Nc1cccc(C(F)(F)F)c1)/C(=C/c1ccco1)NC(=O)c1cccs1 ?
NPY-Y1 PAM-ag: 9.4; NPY-Y2 PAM-ag: -4.7; NPY-Y1 antag: 89.8*; NPY-Y2 antag: 1.0; NPY1 antag conf: -1.3; NPY2 antag ctr: -2.0

How did CC(C)c1nnc(NC(=O)CCC(=O)Nc2ccccc2)s1 do in these assays?
NPY-Y1 PAM-ag: 8.8; NPY-Y2 PAM-ag: -14.8

Results for COC(=O)C1C2C=CC3(CN(Cc4cccs4)C(=O)C13)O2 (stereo unspecified) ?
NPY-Y1 PAM-ag: -0.3; NPY-Y2 PAM-ag: -8.3; NPY-Y1 antag: -0.9; NPY-Y2 antag: -0.2

What do the screens show for `Cc1nnc(SC(C)C(=O)Nc2ccc(Cl)cn2)n1Cc1ccccc1` (stereo unspecified)?
NPY-Y1 PAM-ag: -3.1; NPY-Y2 PAM-ag: 0.8; NPY-Y1 antag: 7.1; NPY-Y2 antag: 9.0

How did CCN(CC)c1ccc(NC(=O)COC(=O)c2cccs2)cc1 do in these assays?
NPY-Y1 PAM-ag: 3.4; NPY-Y2 PAM-ag: 0.4; NPY-Y1 antag: 20.7*; NPY-Y2 antag: 4.9; NPY1 antag conf: -0.8; NPY2 antag ctr: 1.6

How did Cn1nc(C(=O)Nc2cccc(C(F)(F)F)c2)c2ccccc2c1=O do in these assays?
NPY-Y1 PAM-ag: -50.3; NPY-Y2 PAM-ag: -65.7; NPY-Y1 antag: 29.1*; NPY-Y2 antag: 13.2; NPY1 antag conf: 16.6; NPY2 antag ctr: 8.6

Results for COc1cc(Cn2c(-c3nonc3N)nc3ccccc32)ccc1C ?
NPY-Y1 PAM-ag: -59.8; NPY-Y2 PAM-ag: -34.9; NPY-Y1 antag: 29.8*; NPY-Y2 antag: 14.3; NPY1 antag conf: 15.0; NPY2 antag ctr: 24.4*

Results for CCCOc1ccccc1C1CC(=O)NC2=C1C(=O)CCC2 (stereo unspecified) ?
NPY-Y1 PAM-ag: 23.4; NPY-Y2 PAM-ag: 8.4; NPY-Y1 antag: -2.9; NPY-Y2 antag: 3.6

How did c1ccc(-c2cc3c(-n4cccc4)ncnc3o2)cc1 do in these assays?
NPY-Y1 PAM-ag: -8.7; NPY-Y2 PAM-ag: -23.2; NPY-Y1 antag: 21.2*; NPY-Y2 antag: 10.1; NPY1 antag conf: 4.0; NPY2 antag ctr: 7.5

How did Cc1ncsc1CCOC(=O)c1ccccc1 do in these assays?
NPY-Y1 PAM-ag: -6.4; NPY-Y2 PAM-ag: 16.3; NPY-Y1 antag: 5.1

How did COc1ccc(C(=O)/C(=C/N(C)C)S(=O)(=O)c2ccccc2)cc1 do in these assays?
NPY-Y1 PAM-ag: 3.5; NPY-Y2 PAM-ag: 3.0; NPY-Y1 antag: -0.2

Results for CCCSC1=C(C#N)C(c2cc(OC)ccc2OC)CC(=O)N1 (stereo unspecified) ?
NPY-Y1 PAM-ag: -0.9; NPY-Y2 PAM-ag: -7.1; NPY-Y1 antag: 0.9; NPY-Y2 antag: -0.9

Results for Cn1c(COc2nnc(-c3ccc(Cl)cc3)c3ccccc23)nc2ccccc21 ?
NPY-Y1 PAM-ag: 2.8; NPY-Y2 PAM-ag: 13.1; NPY-Y1 antag: 39.4*; NPY-Y2 antag: 0.8; NPY1 antag conf: 1.2; NPY2 antag ctr: -1.1

How did CN(C)/C=C/c1onc(-c2c(Cl)cccc2Cl)c1C#N do in these assays?
NPY-Y1 PAM-ag: 7.2; NPY-Y2 PAM-ag: -4.7; NPY-Y1 antag: 3.6

How did Cc1ccc(-c2cc(C(F)(F)F)n3ncc(C(=O)O)c3n2)cc1 do in these assays?
NPY-Y1 PAM-ag: -2.4; NPY-Y2 PAM-ag: -10.1; NPY-Y1 antag: 20.6*; NPY-Y2 antag: 1.7; NPY1 antag conf: 1.7; NPY2 antag ctr: 2.8

What do the screens show for `CCOC(=O)c1c(C)n(-c2ccc(C)cc2)c2ccc(OCC(O)CN3CCN(C)CC3)cc12` (stereo unspecified)?
NPY-Y1 PAM-ag: -57.4; NPY-Y2 PAM-ag: -46.7; NPY-Y1 antag: 47.4*; NPY1 antag conf: 25.4*; NPY2 antag ctr: 46.6*

What do the screens show for `Cc1cc(C)n2cc(CSCC(=O)O)nc2n1`?
NPY-Y1 PAM-ag: 4.5; NPY-Y2 PAM-ag: 0.1; NPY-Y1 antag: 11.8; NPY-Y2 antag: 5.2

What do the screens show for `Cc1cccc(C)c1OCCn1nc(C(=O)O)c2ccccc2c1=O`?
NPY-Y1 PAM-ag: -34.7; NPY-Y2 PAM-ag: -29.6; NPY-Y1 antag: 23.7*; NPY-Y2 antag: 10.5; NPY1 antag conf: 16.8; NPY2 antag ctr: 23.3*

How did O=C(c1ccccn1)N(Cc1cccs1)C1(C(=O)NC2CCCCC2)CCCCC1 do in these assays?
NPY-Y1 PAM-ag: 7.5; NPY-Y2 PAM-ag: -10.7; NPY-Y1 antag: 44.0*; NPY1 antag conf: 15.4; NPY2 antag ctr: 7.3

Results for O=Cc1cn(CC(O)CN2CCCCC2)c2ccccc12 (stereo unspecified) ?
NPY-Y1 PAM-ag: -9.6; NPY-Y2 PAM-ag: -7.2; NPY-Y1 antag: 3.6

How did Cc1ccc(N)c(C(O)(C(F)(F)F)C(F)(F)F)c1 do in these assays?
NPY-Y1 PAM-ag: 6.8; NPY-Y2 PAM-ag: 3.0; NPY-Y1 antag: 3.5; NPY-Y2 antag: 2.7

What do the screens show for `CC(C)(C)n1nnnc1C(c1cccnc1)N1CCN(c2ccccc2)CC1` (stereo unspecified)?
NPY-Y1 PAM-ag: 29.3; NPY-Y2 PAM-ag: -1.4; NPY-Y1 antag: 2.4; NPY-Y2 antag: 8.6

How did Clc1cccc(Cl)c1CSc1nnc(/C=C/c2ccccc2)o1 do in these assays?
NPY-Y1 PAM-ag: -40.0; NPY-Y2 PAM-ag: -39.2; NPY-Y1 antag: 23.3*; NPY-Y2 antag: 16.0; NPY1 antag conf: 15.8; NPY2 antag ctr: 16.2

How did COc1cc(C2C(C#N)=C(N)Oc3cc4c(cc32)OCO4)cc(OC)c1OC (stereo unspecified) do in these assays?
NPY-Y1 PAM-ag: -1.1; NPY-Y2 PAM-ag: -26.4; NPY-Y1 antag: 22.0*; NPY1 antag conf: 5.5; NPY2 antag ctr: 13.0
